Assay results: ChEMBL document CHEMBL4152256, “Structure-activity relationship of new antimalarial 1-aryl-3-susbtituted propanol derivatives: Synthesis, preliminary toxicity profiling, parasite life cycle stage studies, target exploration, and targeted delivery” (Eur J Med Chem, 2018)
pIC50: −log10 of the molar value.

Tests used:
[1] = Selectivity index, ratio of CC50 for human HepG2A16 cells by MTT assay to IC50 for multidrug-resistant Plasmodium falciparum FCR-3; type: toxicity; conditions: HepG2A16 cells, read-out: Ratio CC50/IC50
In short: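 HepG2-A16 human hepatoma cells were tested by MTT viability assay to give CC50. Blood-stage activity was measured against the multidrug-resistant P. falciparum FCR-3 strain by [3H]-hypoxanthine incorporation to give IC50. SI = CC50 HepG2 / FCR-3 IC50.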

[2] = system: Plasmodium falciparum; assay: Antiplasmodial activity against chloroquine-sensitive Plasmodium falciparum 3D7 by [3H]-hypoxanthine incorporation assay; type: functional, organism-based; conditions: Plasmodium falciparum, 3D7
In short: (§1)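 Blood-stage P. falciparum 3D7 and FCR-3 were tested by a modified [3H]-hypoxanthine incorporation assay. Chloroquine was the reference in all runs.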

[3] = Cytotoxicity against human HepG2A16 cells by MTT assay; type: cell-based; conditions: HepG2A16 cells
In short: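 MTT viability assay on HepG2-A16 cells, giving CC50 values.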

[4] = system: Plasmodium falciparum; assay: Antiplasmodial activity against multidrug-resistant Plasmodium falciparum FCR-3 by [3H]-hypoxanthine incorporation assay; type: functional, organism-based, FCR-3/Gambia; conditions: Plasmodium falciparum, FCR-3/Gambia; in short: as §1

Row | Structure (SMILES) | selectivity ratio [1] | pIC50 [2] | CC50 [3] | pIC50 [4]
1 | OC(CCN1CC=C(c2ccc(F)cc2)CC1)c1ccc(F)c(F)c1 (configuration not stated) | 48 | 5.55 | 97 µM | 5.70
2 | O=[N+]([O-])c1cc(C(F)(F)F)ccc1N1CCN(CCC(O)c2ccc(F)c3ccccc23)CC1 (configuration not stated) |  |  |  | 5.30
3 | O=[N+]([O-])c1ccc(N2CCC(NCCC(O)c3ccc(F)c(Cl)c3)CC2)c(C(F)(F)F)c1 (configuration not stated) | 9 | 6.15 | 4.61 µM | 6.29
4 | N#Cc1ccc(C(O)CCNC2CCN(c3ccc([N+](=O)[O-])cc3C(F)(F)F)CC2)cc1 (configuration not stated) | 11 | 5.37 | 23 µM | 5.69
5 | COc1ccc(C(O)CCN2CC=C(c3ccc(F)cc3)CC2)cc1 (configuration not stated) | 13 | 4.74 | 152 µM | 4.94
6 | O=[N+]([O-])c1ccc(N2CCN(CCC(O)c3ccc(F)c4ccccc34)CC2)c(C(F)(F)F)c1 (configuration not stated) |  |  |  | 6.30
7 | COc1ccccc1N1CCN(CCC(O)c2ccc3ccccc3c2)CC1 (configuration not stated) | 36 | 5.39 | 95 µM | 5.58
8 | O=[N+]([O-])c1ccc(N2CCC(NCCC(O)c3ccccc3)CC2)c(C(F)(F)F)c1 (configuration not stated) | 15 | 5.35 | 27.6 µM | 5.74
9 | OC(CCN1CCN(c2ccc(C(F)(F)F)cc2)CC1)c1ccc(F)c2ccccc12 (configuration not stated) |  |  |  | 6.03
